In brackets after ≈: the same amount, converted by molar mass.
Tests used:
[1] = Solubility in sodium phosphate buffer at pH 7.4; assay type: physicochemical
[2] = Solubility in oil; assay type: physicochemical
[3] = target: T1, Liver carboxylesterase 1 (Homo sapiens, UniProt P23141); test: Activity of human recombinant carboxylesterase 1 assessed as AUDA hydrolysis; set-up: scale not given: the % may be the effect or the level left
T1 sequence (P23141 whole entry): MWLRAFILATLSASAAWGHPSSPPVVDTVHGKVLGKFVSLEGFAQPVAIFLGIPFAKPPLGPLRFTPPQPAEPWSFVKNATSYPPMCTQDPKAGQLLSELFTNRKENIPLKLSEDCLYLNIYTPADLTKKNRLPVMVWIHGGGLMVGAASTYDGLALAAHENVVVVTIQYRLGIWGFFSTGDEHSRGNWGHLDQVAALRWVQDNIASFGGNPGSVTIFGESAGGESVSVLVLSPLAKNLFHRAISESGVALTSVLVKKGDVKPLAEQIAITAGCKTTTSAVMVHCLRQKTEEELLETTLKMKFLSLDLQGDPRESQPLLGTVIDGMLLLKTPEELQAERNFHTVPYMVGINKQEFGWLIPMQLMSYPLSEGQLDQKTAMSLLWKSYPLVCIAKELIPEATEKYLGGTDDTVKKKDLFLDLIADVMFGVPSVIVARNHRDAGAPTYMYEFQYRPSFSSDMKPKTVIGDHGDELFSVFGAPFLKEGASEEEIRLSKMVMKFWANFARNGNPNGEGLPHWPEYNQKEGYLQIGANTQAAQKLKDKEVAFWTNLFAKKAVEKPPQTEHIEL

[4] = target: T2, Cocaine esterase (Homo sapiens, UniProt O00748); test: Activity of human recombinant carboxylesterase 2 assessed as AUDA hydrolysis; set-up: concentration or dose not given beside the values
T2 sequence (O00748 whole entry): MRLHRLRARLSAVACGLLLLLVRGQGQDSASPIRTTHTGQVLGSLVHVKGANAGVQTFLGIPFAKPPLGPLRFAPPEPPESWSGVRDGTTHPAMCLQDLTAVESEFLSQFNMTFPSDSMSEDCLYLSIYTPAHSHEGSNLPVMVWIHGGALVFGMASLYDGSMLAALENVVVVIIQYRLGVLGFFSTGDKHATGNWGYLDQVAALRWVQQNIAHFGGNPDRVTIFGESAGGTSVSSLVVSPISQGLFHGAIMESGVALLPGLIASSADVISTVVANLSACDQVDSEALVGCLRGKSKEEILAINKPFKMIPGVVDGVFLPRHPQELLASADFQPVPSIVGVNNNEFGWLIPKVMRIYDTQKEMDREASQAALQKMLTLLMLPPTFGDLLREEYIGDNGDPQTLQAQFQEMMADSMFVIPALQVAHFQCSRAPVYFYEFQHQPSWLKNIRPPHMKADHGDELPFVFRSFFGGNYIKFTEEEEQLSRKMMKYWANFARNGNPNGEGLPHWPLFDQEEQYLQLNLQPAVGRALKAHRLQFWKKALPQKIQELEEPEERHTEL
Outline: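 Ester (100 μM) was incubated with purified baculovirus-expressed human carboxylesterase (hCE-1 or hCE-2, 5 μg; 333 nM) in 0.1 M sodium phosphate pH 7.4 at 37°C. Sampling was at 0, 30 and 60 min, with 60 min reported. Percent free acid (AUDA) formed was measured by LC-MS/MS. Values are averages of three separate measurements.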

[5] = system: Mus musculus; test: Cmax in Swiss Webster mouse at 5 mg/kg, po; assay type: ADME, organism-based; set-up: dose 5 mg/kg, route oral; conditions: in vivo
Outline: (§1)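 Male Swiss Webster mice, 7 weeks old, dosed by oral gavage at 5 mg/kg in olive oil. AUDA was measured in blood by LC-MS/MS. Cmax, AUC to terminal time and T1/2 were calculated from AUDA blood concentrations.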

[6] = system: Mus musculus; test: AUC in Swiss Webster mouse at 5 mg/kg, po; assay type: ADME, organism-based, Plasma; set-up: dose 5 mg/kg, route oral; conditions: in vivo; outline: as §1
[7] = system: Mus musculus; test: Half life in Swiss Webster mouse at 5 mg/kg, po; assay type: ADME, organism-based; set-up: dose 5 mg/kg, route oral; conditions: in vivo
[8] = target: T3, Bifunctional epoxide hydrolase 2 (Homo sapiens, UniProt P34913); test: Inhibition of human soluble epoxide hydrolase by fluorescent based assay
T3 sequence (P34913 whole entry): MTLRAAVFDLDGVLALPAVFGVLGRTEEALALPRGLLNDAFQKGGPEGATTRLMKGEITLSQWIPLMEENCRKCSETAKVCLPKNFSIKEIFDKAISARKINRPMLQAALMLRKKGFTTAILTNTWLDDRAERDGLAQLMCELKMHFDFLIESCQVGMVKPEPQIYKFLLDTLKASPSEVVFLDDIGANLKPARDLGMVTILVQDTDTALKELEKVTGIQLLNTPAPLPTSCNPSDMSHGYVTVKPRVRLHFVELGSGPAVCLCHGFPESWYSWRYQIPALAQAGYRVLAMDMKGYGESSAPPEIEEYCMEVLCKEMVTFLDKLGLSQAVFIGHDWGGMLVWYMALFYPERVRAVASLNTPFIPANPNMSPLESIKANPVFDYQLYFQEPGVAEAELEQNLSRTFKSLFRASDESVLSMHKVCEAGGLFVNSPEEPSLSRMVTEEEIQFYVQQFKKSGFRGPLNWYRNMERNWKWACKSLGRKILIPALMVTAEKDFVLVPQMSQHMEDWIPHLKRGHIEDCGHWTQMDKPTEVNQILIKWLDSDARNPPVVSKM

[9] = target: T4, Bifunctional epoxide hydrolase 2 (Mus musculus, UniProt P34914); test: Inhibition of mouse soluble epoxide hydrolase by spectrometric based assay
T4 sequence (P34914 whole entry): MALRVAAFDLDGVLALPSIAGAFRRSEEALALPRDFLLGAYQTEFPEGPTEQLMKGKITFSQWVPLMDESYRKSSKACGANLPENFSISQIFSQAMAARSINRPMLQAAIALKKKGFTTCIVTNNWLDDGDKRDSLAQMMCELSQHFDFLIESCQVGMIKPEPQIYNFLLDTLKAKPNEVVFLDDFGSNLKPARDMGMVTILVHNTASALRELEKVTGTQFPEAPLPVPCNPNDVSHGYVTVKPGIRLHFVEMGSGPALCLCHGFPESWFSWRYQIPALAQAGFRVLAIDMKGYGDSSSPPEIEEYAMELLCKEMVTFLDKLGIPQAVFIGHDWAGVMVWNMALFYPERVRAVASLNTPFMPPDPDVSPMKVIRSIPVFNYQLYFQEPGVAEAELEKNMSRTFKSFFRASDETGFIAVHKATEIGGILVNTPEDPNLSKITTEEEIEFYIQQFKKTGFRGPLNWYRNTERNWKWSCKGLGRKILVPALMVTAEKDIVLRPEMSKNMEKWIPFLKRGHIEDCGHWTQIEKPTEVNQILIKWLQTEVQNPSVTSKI

[10] = target: T3, Bifunctional epoxide hydrolase 2; test: Inhibition of human soluble epoxide hydrolase by spectrometric based assay

| SMILES | solubility [1] | solubility [2] | Activity [3] | Activity [4] | Cmax [5] | AUC [6] | t1/2 [7] | IC50 [8] | IC50 [9] | IC50 [10] |
| --- | --- | --- | --- | --- | --- | --- | --- | --- | --- | --- |
| O=C(O)CCCCCCCCCCCNC(=O)NC12CC3CC(CC(C3)C1)C2 | 35 µg/mL (≈ 89.2 µM) | 5000 µg/mL (≈ 12700 µM) | 100% | 100% | 26.9 ng/mL | 87 ng·h/mL | 2.3 h | – | – | – |
| CCOC(=O)CCCCCCCCCCCNC(=O)NC12CC3CC(CC(C3)C1)C2 | – | – | – | – | – | – | – | 1.6 nM | – | – |
| C#CCOC(=O)CCCCCCCCCCCNC(=O)NC12CC3CC(CC(C3)C1)C2 | – | – | – | – | – | – | – | 1.8 nM | – | – |
| CCCCCCCCC(NC(=O)CCCCCCCCCCCNC(=O)NC12CC3CC(CC(C3)C1)C2)C(=O)N[C@H]1O[C@@H](CO)[C@H](O)[C@@H](O)[C@@H]1O (stereo partly drawn) | 38 µg/mL (≈ 52.6 µM) | 2000 µg/mL (≈ 2770 µM) | – | – | – | – | – | 7.5 nM | 50 nM | 100 nM |
| CCC(C)OC(=O)CCCCCCCCCCCNC(=O)NC12CC3CC(CC(C3)C1)C2 (stereo not drawn) | 5 µg/mL (≈ 11.1 µM) | 27000 µg/mL (≈ 60200 µM) | – | 26% | 13.1 ng/mL | 47 ng·h/mL | 3.8 h | 0.7 nM | – | – |
| O=C(CCCCCCCCCCCNC(=O)NC12CC3CC(CC(C3)C1)C2)NCC(=O)N[C@H]1O[C@@H](CO)[C@H](O)[C@@H](O)[C@@H]1O | – | – | – | – | – | – | – | 7.6 nM | 50 nM | 220 nM |
| C=CCOC(=O)CCCCCCCCCCCNC(=O)NC12CC3CC(CC(C3)C1)C2 | – | – | – | – | – | – | – | 1 nM | – | – |
| O=C(NCCCCCCCCCCCC(=O)OC12CC3CC(CC(C3)C1)C2)NC12CC3CC(CC(C3)C1)C2 | – | – | – | – | – | – | – | 1.5 nM | 50 nM | 230 nM |
| CC(C)OC(=O)CCCCCCCCCCCNC(=O)NC12CC3CC(CC(C3)C1)C2 | 7 µg/mL (≈ 16.1 µM) | 12000 µg/mL (≈ 27600 µM) | 72% | 39% | 29.6 ng/mL | 84 ng·h/mL | 1.9 h | 1.1 nM | – | – |

The next lines start with the values.

| solubility [1] | solubility [2] | Activity [3] | Activity [4] | Cmax [5] | AUC [6] | t1/2 [7] | IC50 [8] | IC50 [9] | IC50 [10] | SMILES |
| --- | --- | --- | --- | --- | --- | --- | --- | --- | --- | --- |
| 5 µg/mL (≈ 11.1 µM) | 25000 µg/mL (≈ 55700 µM) | 41% | 39% | 39.5 ng/mL | 96 ng·h/mL | – | – | – | – | CCCCOC(=O)CCCCCCCCCCCNC(=O)NC12CC3CC(CC(C3)C1)C2 |
| – | – | – | – | – | – | – | 2.3 nM | – | – | COC(=O)CCCCCCCCCCCNC(=O)NC12CC3CC(CC(C3)C1)C2 |
| – | – | – | – | – | – | – | 1 nM | – | – | CCCOC(=O)CCCCCCCCCCCNC(=O)NC12CC3CC(CC(C3)C1)C2 |
| 1.7 µg/mL (≈ 3.79 µM) | 17000 µg/mL (≈ 37900 µM) | 55% | 33% | 42.9 ng/mL | 110 ng·h/mL | – | 1.2 nM | – | – | CC(C)COC(=O)CCCCCCCCCCCNC(=O)NC12CC3CC(CC(C3)C1)C2 |
| – | – | – | – | – | – | – | 2 nM | – | – | O=C(NCCCCCCCCCCCC(=O)OCc1ccccc1)NC12CC3CC(CC(C3)C1)C2 |
| 10 µg/mL (≈ 21.3 µM) | – | – | – | – | – | – | – | – | – | CS(=O)(=O)NC(=O)CCCCCCCCCCCNC(=O)NC12CC3CC(CC(C3)C1)C2 |

Reference: ChEMBL document CHEMBL1144497 (Bioorg Med Chem, 2007)
